ChEMBL document CHEMBL1759947, “Synthesis and evaluation of arylquinones as BACE1 inhibitors, β-amyloid peptide aggregation inhibitors, and destabilizers of preformed β-amyloid fibrils” (Bioorg Med Chem Lett, 2011)

Assays:
[1] = Inhibition of amyloid beta (25 to 35) aggregation for 4 days by Thioflavin-T fluorescence assay
Method in brief: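 Aβ(25–35) dissolved at 1 mM in PBS (stock), diluted, mixed with quinone and held at 37 °C for 4 days; aggregation read by thioflavin-T fluorescence (ex 448/em 483 nm) after subtracting a ThT blank; IC50 derived.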

[2] = Induction of amyloid beta (25 to 35) disaggregation after 4 days by Thioflavin-T fluorescence assay
Method in brief: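 Aβ(25–35) first held at 37 °C for 4 days to form fibrils, then exposed to quinone for another 4 days at 37 °C; remaining fibrils measured by thioflavin-T fluorescence (ex 448/em 483 nm) with ThT blank subtracted; IC50 derived.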

Beta-secretase 1 = Beta-secretase 1 (Homo sapiens, UniProt P56817); assay: Inhibition of human recombinant BACE1 preincubated after 1 hr by fluorescence assay
Sequence of Beta-secretase 1 (P56817 whole entry): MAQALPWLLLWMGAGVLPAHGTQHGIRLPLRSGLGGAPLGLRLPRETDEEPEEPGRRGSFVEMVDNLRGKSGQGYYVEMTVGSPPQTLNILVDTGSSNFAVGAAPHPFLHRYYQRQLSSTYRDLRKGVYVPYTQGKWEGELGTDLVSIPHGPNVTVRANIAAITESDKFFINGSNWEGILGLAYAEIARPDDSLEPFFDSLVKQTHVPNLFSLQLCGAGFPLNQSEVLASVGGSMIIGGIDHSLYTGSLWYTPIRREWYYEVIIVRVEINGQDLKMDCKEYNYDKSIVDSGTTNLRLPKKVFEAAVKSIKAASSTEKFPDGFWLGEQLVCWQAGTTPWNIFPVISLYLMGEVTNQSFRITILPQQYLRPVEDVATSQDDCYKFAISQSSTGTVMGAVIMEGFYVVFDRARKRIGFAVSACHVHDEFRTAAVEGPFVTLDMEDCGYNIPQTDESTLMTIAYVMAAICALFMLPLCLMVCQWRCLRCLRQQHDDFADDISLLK

SH-SY5Y = assay: Cytotoxicity against human SH-SY5Y cells up to 20 uM for 24 hrs by MTT assay; type: cell-based
Method in brief: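 SH-SY5Y neuroblastoma cells; viability by mitochondrial reduction of MTT to formazan, reported as percent cell death at a single concentration.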

Row | Compound | IC50 [1] | IC50 [2] | IC50 (Beta-secretase 1) | Activity (SH-SY5Y) | IC50 ([1]; read-out: IC50) | IC50 ([2]; read-out: IC50)
1 | O=C1C(c2ccc(O)cc2)=CC(=O)c2c(O)cccc21 | Not Active | Not Active | 16.1 µM | Non-toxic | – | –
2 | O=C1C=C(c2ccc(C(F)(F)F)cc2)C(=O)C=C1c1ccccc1 | – | – | 6.52 µM | Non-toxic | 14.2 µM | 12.3 µM
3 | O=C1C=C(c2ccccc2)C(=O)C(c2ccccc2)=C1 | – | – | 11.4 µM | Non-toxic | 9.28 µM | 9 µM
4 | O=C1C=C(c2ccccc2)C(=O)c2c(O)cccc21 | Not Active | Not Active | 8.98 µM | Non-toxic | – | –
5 | COc1ccc(-c2cc(OC(C)=O)c(-c3ccc(OC)cc3)cc2OC(C)=O)cc1 | Not Active | – | 23.9 µM | Non-toxic | – | > 50 µM
6 | COc1ccc(C2=CC(=O)C(c3ccc(F)cc3)=CC2=O)cc1 | – | – | – | 66.22% | – | –
7 | O=C1C=C(c2ccccc2)C(=O)C=C1c1ccccc1 | – | – | – | Toxic | – | –
8 | COc1ccc(C2=CC(=O)C(c3ccccc3)=CC2=O)cc1 | – | – | – | 56.29% | – | –
9 | COc1ccc(C2=CC(=O)C(c3ccc(OC)cc3)=CC2=O)cc1 | – | – | 23.3 µM | Non-toxic | 6.37 µM | 7.15 µM
10 | O=C1C=C(c2ccccc2)C(=O)C(c2ccc(C(F)(F)F)cc2)=C1 | – | – | – | 100% | – | –
11 | COc1ccc(C2=CC(=O)C=C(c3ccccc3)C2=O)cc1 | – | – | 13.4 µM | Non-toxic | 9.56 µM | 7.87 µM
12 | CC(=O)Oc1cc(-c2ccccc2)c(OC(C)=O)c(-c2ccccc2)c1 | Not Active | Not Active | 20 µM | Non-toxic | – | –
13 | O=C1C=C(c2ccc(F)cc2)C(=O)C=C1c1ccccc1 | – | – | – | 78.08% | – | –
14 | O=C1C(c2ccccc2)=CC(=O)c2c(O)cccc21 | Not Active | Not Active | 12.6 µM | Non-toxic | – | –
15 | COc1ccc(-c2cc(OC(C)=O)cc(-c3ccccc3)c2OC(C)=O)cc1 | Not Active | Not Active | 11.1 µM | Non-toxic | – | –
16 | O=C1C=C(c2ccccc2)C(=O)c2ccccc21 | Not Active | Not Active | 9.33 µM | Non-toxic | – | –
17 | CC(=O)Oc1cc(-c2ccc(C(F)(F)F)cc2)c(OC(C)=O)cc1-c1ccccc1 | – | – | – | Non-toxic | > 50 µM | > 50 µM
18 | COc1ccc(C2=CC(=O)c3c(OC)cccc3C2=O)cc1 | – | Not Active | 11.2 µM | Non-toxic | 22.6 µM | –
19 | O=C1C=C(c2ccc(O)cc2)C(=O)c2ccccc21 | Not Active | Not Active | 8.22 µM | Non-toxic | – | –
20 | COc1cccc2c1C(=O)C(c1ccc(O)cc1)=CC2=O | – | – | 10.3 µM | Non-toxic | 16.6 µM | 5.05 µM
21 | COc1ccc(C2=CC(=O)C=C(c3ccc(F)cc3)C2=O)cc1 | – | – | – | 62.5% | – | –
22 | Oc1cc(-c2ccccc2)c(O)cc1-c1ccccc1 | – | – | 16 µM | Non-toxic | > 50 µM | 14.3 µM
23 | COc1ccc(-c2cc(O)cc(-c3ccccc3)c2O)cc1 | – | – | 9.1 µM | Non-toxic | 17.8 µM | 8.24 µM
24 | COc1ccc(-c2cc(O)cc(-c3ccccc3)c2OC(C)=O)cc1 | Not Active | Not Active | 11.3 µM | Non-toxic | – | –
